Reference: ChEMBL document CHEMBL2046293, “Design, synthesis, and biological evaluation of conformationally constrained analogues of naphthol AS-E as inhibitors of CREB-mediated gene transcription” (J Med Chem, 2012)

Experiments:
[1] = Inhibition of CREB kinase-inducible domain/CREB binding protein KID-interacting domain interaction after 20 to 24 hrs by luciferase reporter gene assay
[2] = Inhibition of CREB expressed in HEK293T cells assessed as inhibition of forskolin-stimulated CRE transcription incubated for 30 mins prior to forskolin-stimulation measured after 4.5 hrs by luciferase reporter gene assay; format: cell-based; settings: HEK-293T
Method in brief: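 HEK293T cells transfected with pCRE-RLuc (Lipofectamine 2000), replated after 3 h at 1-2 × 10^4 cells/well and attached overnight. Compounds at various concentrations added 30 min before forskolin (10 μM final), then 4.5 h at 37 °C. Lysate Renilla luciferase read with benzyl-coelenterazine (pH 7.4, 10 μg/mL), normalized to Bradford-dye protein (RLU/μg). IC50 from non-linear regression.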

IC50 [1] [µM]	IC50 [2] [µM]	SMILES
5.19	> 50	Cn1nc(Nc2ccc(Cl)cc2)c2cc3ccccc3cc21
2.9	2.29	O=C(Nc1ccc(Cl)cc1)c1cc2ccccc2cc1O
> 50	24.4	Clc1ccc(Nc2noc3cc4ccccc4cc23)cc1
8.74	4.75	Clc1ccc(Nc2n[nH]c3cc4ccccc4cc23)cc1
> 50	> 50	O=c1[nH]c2cc3ccccc3cc2c(=O)n1-c1ccc(Cl)cc1
9.46	19	Clc1ccc(Nc2ncnc3cc4ccccc4cc23)cc1
> 50	30.8	O=c1oc2cc3ccccc3cc2c(=O)n1-c1ccc(Cl)cc1
